From ChEMBL document CHEMBL2321694, “Novel 3-hydroxy vinylboronates influence sphingolipid metabolism, cause apoptosis in Jurkat cells and prevent tumor development in nude mice” (Bioorg Med Chem Lett, 2013)
Active and inactive are the calls of the source. The rule behind the calls is not given here.

Tests used:
Mus musculus = assay: Toxicity in nude mouse xenografted with human HT-29 cells assessed as adverse effect at 50 mg/kg, ip up to day 50; format: organism-based; parameters: dose 50 mg/kg, route intraperitoneal; settings: in vivo
Procedure, shortened: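 HT-29 xenograft (1 × 10^6 cells sc) in female nude mice dosed ip once daily for 3 weeks (15 injections) in cremophor/ethanol/water (10:10:80), followed to day 50; general health checked daily by weighing and clinical examination.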

HT-29 [1] = assay: Antitumor activity against human HT-29 cells xenografted in nude mouse assessed as tumor growth inhibition at 50 mg/kg, ip measured after 33 days; format: functional, organism-based; parameters: dose 50 mg/kg
Procedure, shortened: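 Female nude mice 5–6 weeks old (SPF, ~22 °C, 12-h light–dark) injected sc with 1 × 10^6 HT-29 cells, randomized same day to 50 mg/kg (n=5) or vehicle cremophor/ethanol/water (10:10:80) (n=6). Once-daily ip injections for 3 weeks (15 injections), then 4 weeks follow-up; read-out was percentage of tumor-free mice over time.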

Jurkat [2] = assay: Induction of apoptosis in human Jurkat cells assessed as increase in apoptotic cells at 100 uM after 24 hrs by annexin V-propidium iodide staining-based FACS flow cytometric analysis (reference value: 11.99%); format: functional
Jurkat [3] = assay: Cytotoxicity against human Jurkat cells assessed as cell survival after 72 hrs by MTT assay in presence of 10% FCS; format: functional, cell-based
Procedure, shortened: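 Jurkat MTT viability run in RPMI 1640 with 10% FCS, 72 h incubation with compound at 37 °C, 5% CO2; IC50 derived.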

Jurkat [4] = assay: Cell cycle arrest at human Jurkat cells assessed as accumulation at sub G1 phase at 100 uM after 24 hrs by propidium iodide staining-based FACS flow cytometric analysis relative to control; format: functional
Procedure, shortened: (§1)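 Jurkat cells at 1 × 10^6 cells/ml were exposed to compound or vehicle (0.2% DMSO) for 24 h. They were then fixed in cold 70% ethanol, and RNAse (50 μg/ml) and PI were added in PBS. Cell-cycle distribution, including sub-G1, was read by flow cytometry. Data are mean ± s.d., with t test versus naïve control.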

Jurkat [5] = assay: Cytotoxicity against human Jurkat cells assessed as cell survival after 72 hrs by MTT assay; format: functional, cell-based
Procedure, shortened: (§2)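 Cells at 1 × 10^6 cells/ml were plated in RPMI 1640 without FCS; adherent lines (HT-29, ARH-77, Melanoma-624) were left overnight to attach first. Compound was added and MTT read after 72 h incubation at 37 °C, 5% CO2; IC50 derived.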

[6] = Cytotoxicity against human Melanoma-624 cells assessed as cell survival after 72 hrs by MTT assay; format: functional, cell-based; settings: Homo sapiens, 624, 72 h; procedure, shortened: as §2
ARH-77 = assay: Cytotoxicity against human ARH77 cells assessed as cell survival after 72 hrs by MTT assay; format: functional, cell-based; procedure, shortened: as §2
HT-29 [7] = assay: Cytotoxicity against human HT-29 cells assessed as cell survival after 72 hrs by MTT assay; format: functional, cell-based; procedure, shortened: as §2
Jurkat [8] = assay: Cell cycle arrest at human Jurkat cells assessed as accumulation at sub G1 phase at 20 to 50 uM after 24 hrs by propidium iodide staining-based FACS flow cytometric analysis; format: functional; settings: 100 uM, in the assay text read “100 uM” for “20 to 50 uM”; procedure, shortened: as §1
Jurkat [9] = assay: Reduction of sphingomyelin synthesis in fluorescent Bodipy-12-ceramide-treated human Jurkat cells administered 30 mins prior to Bodipy-12-ceramide addition measured after 72 hrs by HPLC analysis in presence of 10% FCS; format: functional, cell-based
Procedure, shortened: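 Jurkat cells (0.75 × 10^6 cells/ml) in medium with 10% FCS received compound or vehicle (0.1% DMSO); 30 min later 0.25 μM Bodipy-12-ceramide was added. After 72 h, lipids were extracted with dichloromethane/methanol, and ceramide and sphingomyelin percentages were quantified by C18 HPLC with fluorescence detection (Ex 505, Em 530 nm). Mean ± s.d., t test versus vehicle.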

HT-29 [10] = assay: Antitumor activity against human HT-29 cells xenografted in nude mouse assessed as tumor growth inhibition at 50 mg/kg, ip measured up to day 33; format: functional, organism-based; parameters: dose 50 mg/kg
[11] = Homo sapiens, ARH-77, 72 h, read-out: IC50
[12] = Homo sapiens, HT-29, 72 h, read-out: IC50

Structure (SMILES)	IC50 (ARH-77; [11]) [µM]	IC50 (HT-29 [7]; [12]) [µM]	further results
CCCCCCCC/C(=C\B1OC(C)(C)C(C)(C)O1)C(O)(c1ccccc1)C1CC1 (stereo unspecified)	6.36	18.3	Activity (Mus musculus): Non-toxic; TGI (HT-29 [1]): inactive; Activity (Jurkat [2]): 15.22%; IC50 (Jurkat [3]): 84 µM; fold change (FC) (Jurkat [4]): >2; IC50 (Jurkat [5]): 16.3 µM; IC50 [6]: 32.3 µM; Activity (Jurkat [8]): Active; Activity (Jurkat [9]): Dose-dependent effect; TGI (HT-29 [10]): Active
CCCCC/C(=C\B1OC(C)(C)C(C)(C)O1)C(O)(c1ccccc1)C1CC1 (stereo unspecified)	10.4	–	IC50 (HT-29 [7]; ht-29): Not Active
CCC/C(=C\B1OC(C)(C)C(C)(C)O1)C(O)(c1ccccc1)C1CC1 (stereo unspecified)	55.2	83.9	–
CCCCCCCC/C(=C\B1OC(C)(C)C(C)(C)O1)C(C)(O)CCCCCC (stereo unspecified)	79.1	> 100	–
CCC/C(=C\B1OC(C)(C)C(C)(C)O1)C1(O)CCCc2ccccc21 (stereo unspecified)	64.9	86.8	–
CCC/C(=C\B1OC(C)(C)C(C)(C)O1)C(O)c1ccccc1 (stereo unspecified)	–	> 100	IC50 (ARH-77; arh-77): Not Active
CCCCC(C)(O)/C(=C/B1OC(C)(C)C(C)(C)O1)CCC (stereo unspecified)	54.6	69.6	–
CCCCCCC(C)(O)/C(=C/B1OC(C)(C)C(C)(C)O1)CCC (stereo unspecified)	33.9	57.2	–
